Measured values reported in ChEMBL document CHEMBL1138329, “Pharmacokinetic/pharmacodynamic model-guided identification of hypoxia-selective 1,2,4-benzotriazine 1,4-dioxides with antitumor activity: the role of extravascular transport” (J Med Chem, 2007).
pIC50: −log10 of the molar value.

Tests used:
[1] = Solubility in culture medium in presence of 5% fetal calf serum; type: physicochemical; settings: culture medium with 5% fetal calf serum
[2] = system: HT-29; test: Effect on human HT29 cells under hypoxic conditions assessed as drug level causing 10% clonogenic survival; type: functional
Procedure, shortened: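 HT29 suspensions (1 or 2 × 10^6 cells/mL) in serum-free medium were stirred under 5% CO2/95% N2 for 90 min. Drug was added from deoxygenated DMSO stock at a level giving about 10% survival at 1 h, and samples were taken up to 3 h. Clonogenic survival (14 days, methylene blue) was fitted with the HPLC concentration–time data, and the 10% survival exposure was interpolated.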

[3] = system: HT-29; test: Ratio of IC50 for HT29 cells under oxic conditions to hypoxic conditions after 4 hrs; type: functional, Homo sapiens
[4] = system: SiHa; test: Ratio of IC50 for SiHa cells under oxic conditions to hypoxic conditions after 4 hrs; type: functional, Homo sapiens
[5] = system: HT-29; test: Cytotoxicity against human HT29 cells under hypoxic conditions after 4 hrs; type: functional, cell-based; settings: HT-29, 4 h
[6] = system: SiHa; test: Cytotoxicity against human SiHa cells under hypoxic conditions after 4 hrs; type: functional, cell-based
[7] = Cmax in CD1 mouse at 750 umol/kg, ip; type: ADME, organism-based; design: dose 750 umol/kg, route intraperitoneal; settings: in vivo
Procedure, shortened: (§1)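 Single i.p. dose to CD-1 homozygous nude mice, drug as HCl salt in 0.9% saline, 5% DMSO/saline or lactate buffer (pH 4.0). Plasma total drug measured by HPLC at 75 or 100% of MTD (MTD from 1.33-fold dose steps, 6 mice). Noncompartmental analysis gave AUC, Cmax and t1/2.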

[8] = system: HT-29; test: Diffusion coefficient, D in HT29 multicellular layers; type: ADME, cell-based; settings: human
Procedure, shortened: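 HT29 multicellular layers were grown 3 days on collagen-coated Teflon membranes, equilibrated 60 min under 95% O2/5% CO2 at 37 °C, then placed in a diffusion chamber. Donor and receiver were sampled up to 5 h and assayed by HPLC. D came from fitting both profiles to a Fickian model with membrane and MCL in series, corrected by support-only Ds.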

[9] = system: Mus musculus; test: Toxicity in ip dosed CD1 mouse; type: organism-based; settings: in vivo
Procedure, shortened: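 MTD in CD-1 homozygous nude mice after single i.p. doses (HCl salts in saline, 5% DMSO/saline or lactate buffer pH 4.0), escalated in 1.33-fold increments. MTD taken as the highest dose causing no death, no body weight loss >15% and no other severe morbidity in any of 6 mice.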

[10] = AUC in CD1 mouse at 750 umol/kg, ip; type: ADME, organism-based; settings: plasma; procedure, shortened: as §1
[11] = Half life in CD1 mouse at 750 umol/kg, ip; type: ADME, organism-based; settings: in vivo; procedure, shortened: as §1
[12] = Cmax in CD1 mouse at 316 umol/kg, ip; type: ADME, organism-based; design: dose 316 umol/kg, route intraperitoneal; settings: in vivo; procedure, shortened: as §1
[13] = AUC in CD1 mouse at 316 umol/kg, ip; type: ADME, organism-based; settings: plasma; procedure, shortened: as §1
[14] = Half life in CD1 mouse at 316 umol/kg, ip; type: ADME, organism-based; settings: in vivo; procedure, shortened: as §1
[15] = Cmax in CD1 mouse at 1000 umol/kg, ip; type: ADME, organism-based; design: dose 1000 umol/kg, route intraperitoneal; settings: in vivo; procedure, shortened: as §1
[16] = system: HT-29; test: Antitumor activity against human HT29 cells implanted in CD1 mouse at 1000 umol/kg, ip administered 5 mins after irradiation by excision assay relative to radiation alone; type: functional
Procedure, shortened: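 Hypoxic-cell excision assay in HT29 xenografts in CD-1 homozygous nude mice. Mice received 20 Gy γ radiation to sterilize oxic tumor cells, then a single i.p. drug dose (HCl salt in saline, 5% DMSO/saline or pH 4.0 lactate buffer) 5 min later. Tumors excised at 18 h and plated for clonogens/g. Log cell kill = log(clonogens/g, radiation only) − log(clonogens/g, radiation plus drug).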

[17] = system: HT-29; test: Antitumor activity against human HT29 cells implanted in CD1 mouse assessed as clonogenic survival at 1000 umol/kg, ip after 18 hrs relative to control; type: functional
Procedure, shortened: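 HT29 xenografts in CD-1 homozygous nude mice; single i.p. dose of drug alone, formulated as the HCl salt in 0.9% saline, 5% DMSO/saline or lactate buffer (pH 4.0). Tumors excised 18 h later, dissociated to single-cell suspensions and plated. Clonogens/g of tumor counted; surviving fraction = treated/control clonogens/g.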

[18] = Half life in CD1 mouse at 1000 umol/kg, ip; type: ADME, organism-based; settings: in vivo; procedure, shortened: as §1

solubility [1] [mM]	D [8] [cm²/s]	SMILES	Activity [2] [µM·h]	Ratio IC50 [3]	Ratio IC50 [4]	pIC50 [5]	pIC50 [6]	Cmax [7] [µM]	MTD [9] [µmol/kg]	AUC [10] [µM·h]	half-life [11] [min]	Cmax [12] [µM]	AUC [13] [µM·h]	half-life [14] [min]	Cmax [15] [µM]	LCK [16]	LCK [17]	half-life [18] [min]
> 51		CCOc1ccc2c(c1)[n+]([O-])c(NCCCN1CCOCC1)n[n+]2[O-]	260.6	52	140	4.74	5.12											
48		COc1ccc2c(c1)[n+]([O-])c(NCCN1CCOCC1)n[n+]2[O-]		>39	70	3.99	4.39											
18		CC(C)c1ccc2c(c1)[n+]([O-])c(NCCN1CCCCC1)n[n+]2[O-]	15.2	41	65	5.57	5.96											
3.2	1.1e-06	[O-][n+]1nc(NCCN2CCCCC2)[n+]([O-])c2cc(Cl)ccc21		19	18	6.40	6.70											
47		COc1ccc2c(c1)[n+]([O-])c(NCCCN1CCC(C#N)C1)n[n+]2[O-] (stereo not drawn)	211.4	41	36	4.39	4.50											
49		Cc1ccc2c(c1)[n+]([O-])c(NCCCN1CCC(C#N)C1)n[n+]2[O-] (stereo not drawn)	62.2	54	54	4.85	5.04											
1.8		CC(C)(C)c1ccc2c(c1)[n+]([O-])c(NCCN1CCOCC1)n[n+]2[O-]		13	55	4.21	4.96											
28	1.5e-06	CC(C)(C)c1ccc2c(c1)[n+]([O-])c(NCCN1CCCCC1)n[n+]2[O-]	30.3	31	121	5.40	6.22											
39		CCc1ccc2c(c1)[n+]([O-])c(NCCN1CCCCC1)n[n+]2[O-]	11.9	65	50	5.82	6.00											
29		COc1ccc2c(c1)[n+]([O-])c(NCCN1C(C)CCCC1C)n[n+]2[O-] (stereo not drawn)	26.1	34	121	5.41	6.00											
> 44		COc1ccc2c(c1)[n+]([O-])c(NCCCN1CCOCC1)n[n+]2[O-]	149.7	>8	447	4.66	4.99											
30		CC(C)c1ccc2c(c1)[n+]([O-])c(NCCN1CCOCC1)n[n+]2[O-]	217.8	14	33	4.35	4.81											

The next lines start with the compound.

SMILES	solubility [1] [mM]	D [8] [cm²/s]	Activity [2] [µM·h]	Ratio IC50 [3]	Ratio IC50 [4]	pIC50 [5]	pIC50 [6]	Cmax [7] [µM]	MTD [9] [µmol/kg]	AUC [10] [µM·h]	half-life [11] [min]	Cmax [12] [µM]	AUC [13] [µM·h]	half-life [14] [min]	Cmax [15] [µM]	LCK [16]	LCK [17]	half-life [18] [min]
CCCN(CCC)CCNc1n[n+]([O-])c2ccc(C(C)C)cc2[n+]1[O-]	39		41.6	35	65	5.36	6.05											
CC(C)c1ccc2c(c1)[n+]([O-])c(NCCN(C)C)n[n+]2[O-]	42		11.6	120	104	5.72	5.96											
CCN(CC)CCNc1n[n+]([O-])c2ccc(Cl)cc2[n+]1[O-]	23			43	28	6.52	6.70											
Cc1ccc2c(c1)[n+]([O-])c(NCCN1CCOCC1)n[n+]2[O-]	> 46	4.52e-07	134	55	86	4.66	5.08	132	1000	86.8	15.4							
CCCN(CCC)CCNc1n[n+]([O-])c2ccc(C(C)(C)C)cc2[n+]1[O-]	32	1.75e-06	66.6	18	35	5.08	5.42											
COc1ccc2c(c1)[n+]([O-])c(NCCN1CCCCC1)n[n+]2[O-]	45		38.9	24	65	4.97	5.52		421			26.7	20.2	24.6				
Cc1ccc2c(c1)[n+]([O-])c(N)n[n+]2[O-]	3	5.43e-07	61.9	36		4.89			1000						198	2.16	0.39	34.1
CN(C)CCCNc1n[n+]([O-])c2ccccc2[n+]1[O-]	38	1.87e-07	7.8	49	82	5.47	5.64											
CCCN(CCC)CCNc1n[n+]([O-])c2ccc(C)cc2[n+]1[O-]	38	1.48e-06	38.6	108	149	5.57	6.22		421			3.8	2.6	17.3				
CC1CCCC(C)N1CCNc1n[n+]([O-])c2ccccc2[n+]1[O-] (stereo not drawn)	48	6.81e-07	5.7	15	41	5.66	6.05											
CCCN(CCC)CCNc1n[n+]([O-])c2ccc(Cl)cc2[n+]1[O-]	0.6			9	21	6.22	6.52											
CN(C)CCNc1n[n+]([O-])c2ccccc2[n+]1[O-]	50		3.2	80	157	6.15	6.70											
CCN(CC)CCNc1n[n+]([O-])c2ccc(C(C)(C)C)cc2[n+]1[O-]	> 48		33.1	37	90	5.37	6.05											
[O-][n+]1nc(NCCN2CCCCC2)[n+]([O-])c2ccccc21	> 49	7.23e-07	2.8	24	55	5.74	5.96											
CCN(CC)CCNc1n[n+]([O-])c2ccc(C(C)C)cc2[n+]1[O-]	45		18.6	122	113	5.70	6.10											
CCc1ccc2c(c1)[n+]([O-])c(NCCN(C)C)n[n+]2[O-]	> 49		6.2	116	186	5.89	6.30		421			21.6	13.2	12.7				
CCN(CC)CCNc1n[n+]([O-])c2ccc(C)cc2[n+]1[O-]	> 49		8.3	51	35	6.00	6.52											
[O-][n+]1nc(NCCN2CCCC2)[n+]([O-])c2ccccc21	61		3.6	70	132	6.22	6.70											
